From paper PMC9078890 (RSC Advances, 2018)
Read-outs that look alike come from different tables or passages of the source.

Assays:
[1] = molecular target: T1, PYK2 (Homo sapiens, UniProt Q14289); assay: Kinase selectivity profiling, HTRF kinEASE-TK; format: biochemical
Method in brief: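 HTRF KinEASE-TK format; enzyme level, reaction time and ATP level were optimised beforehand. Test compound in kinase buffer, at half-log serial dilutions from 100 µM top (final), was mixed with TK substrate-biotin and kinase. ATP was added to start the reaction, which ran at room temperature. Eu3+-cryptate TK antibody and streptavidin-XL665 (0.125 μM final) were added; TR-FRET was read after 1 h. Triplicates; IC50 from sigmoid dose-response fit.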

[2] = molecular target: T1, PYK2; conditions: read-out: Reported IC50 PYK2; cited from earlier work
[3] = molecular target: Truncated human FAK(PTK2) (Homo sapiens, UniProt Q05397); assay: In vitro FAK inhibition, HTRF kinEASE-TK kinase assay; format: biochemical
Truncated human FAK(PTK2), sequence (Q05397 376-1052): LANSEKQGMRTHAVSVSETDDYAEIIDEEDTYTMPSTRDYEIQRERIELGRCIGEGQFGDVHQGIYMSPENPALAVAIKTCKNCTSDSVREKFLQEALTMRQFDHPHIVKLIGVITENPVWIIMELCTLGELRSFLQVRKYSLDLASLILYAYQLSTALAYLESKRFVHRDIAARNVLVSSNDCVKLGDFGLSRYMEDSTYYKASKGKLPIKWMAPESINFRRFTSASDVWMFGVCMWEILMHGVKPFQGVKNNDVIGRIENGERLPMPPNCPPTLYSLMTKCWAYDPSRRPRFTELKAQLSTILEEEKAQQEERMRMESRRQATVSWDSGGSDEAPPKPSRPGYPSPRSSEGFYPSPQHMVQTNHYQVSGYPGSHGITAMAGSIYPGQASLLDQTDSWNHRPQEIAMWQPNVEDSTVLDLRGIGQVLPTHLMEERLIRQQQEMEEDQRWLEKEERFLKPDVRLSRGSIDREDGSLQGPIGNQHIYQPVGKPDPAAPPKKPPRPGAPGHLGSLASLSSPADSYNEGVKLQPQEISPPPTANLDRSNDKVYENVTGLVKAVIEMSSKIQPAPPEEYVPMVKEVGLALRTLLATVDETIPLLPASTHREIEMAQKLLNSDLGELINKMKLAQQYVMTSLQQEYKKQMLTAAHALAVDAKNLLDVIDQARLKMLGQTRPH

[4] = molecular target: IGF-1R (Homo sapiens, UniProt P08069); assay: Kinase selectivity profiling, HTRF kinEASE-TK; format: biochemical; conditions: relative to FAK
IGF-1R, sequence (P08069 31-1367, species assumed): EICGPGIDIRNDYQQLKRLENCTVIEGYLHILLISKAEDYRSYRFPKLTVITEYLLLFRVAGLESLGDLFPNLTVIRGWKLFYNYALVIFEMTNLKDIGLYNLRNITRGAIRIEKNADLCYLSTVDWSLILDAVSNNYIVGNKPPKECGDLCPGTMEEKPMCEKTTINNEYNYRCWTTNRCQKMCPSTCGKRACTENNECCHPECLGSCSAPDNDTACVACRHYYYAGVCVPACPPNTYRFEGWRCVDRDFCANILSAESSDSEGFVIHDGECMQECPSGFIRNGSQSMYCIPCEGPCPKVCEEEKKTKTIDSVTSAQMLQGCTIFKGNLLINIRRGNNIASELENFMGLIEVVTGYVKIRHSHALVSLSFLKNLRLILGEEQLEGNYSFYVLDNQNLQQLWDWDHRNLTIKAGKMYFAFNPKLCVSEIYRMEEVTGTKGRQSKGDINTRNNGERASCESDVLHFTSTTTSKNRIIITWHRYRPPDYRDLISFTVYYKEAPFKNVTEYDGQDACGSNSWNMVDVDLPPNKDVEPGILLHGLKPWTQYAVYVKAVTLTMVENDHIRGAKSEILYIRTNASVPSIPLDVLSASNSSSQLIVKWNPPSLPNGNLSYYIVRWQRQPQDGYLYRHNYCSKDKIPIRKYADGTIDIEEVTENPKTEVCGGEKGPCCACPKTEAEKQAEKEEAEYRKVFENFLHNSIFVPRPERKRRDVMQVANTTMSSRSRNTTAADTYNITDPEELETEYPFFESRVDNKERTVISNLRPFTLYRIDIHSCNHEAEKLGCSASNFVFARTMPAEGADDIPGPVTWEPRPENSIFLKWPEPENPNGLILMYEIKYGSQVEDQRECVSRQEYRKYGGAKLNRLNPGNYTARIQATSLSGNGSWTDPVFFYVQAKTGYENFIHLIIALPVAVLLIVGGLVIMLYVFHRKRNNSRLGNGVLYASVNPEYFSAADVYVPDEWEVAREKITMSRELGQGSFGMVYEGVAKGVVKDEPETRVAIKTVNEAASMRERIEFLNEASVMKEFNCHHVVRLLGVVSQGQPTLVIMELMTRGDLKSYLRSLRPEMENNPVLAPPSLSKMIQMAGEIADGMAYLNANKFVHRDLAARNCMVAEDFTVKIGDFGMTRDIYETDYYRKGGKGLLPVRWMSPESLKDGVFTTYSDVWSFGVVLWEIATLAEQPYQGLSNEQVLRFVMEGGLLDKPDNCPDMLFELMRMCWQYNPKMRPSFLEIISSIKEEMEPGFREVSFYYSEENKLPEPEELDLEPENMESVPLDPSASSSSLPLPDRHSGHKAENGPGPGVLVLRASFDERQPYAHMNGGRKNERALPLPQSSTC

[5] = molecular target: EGFR (Homo sapiens, UniProt P00533); assay: biochemical; format: biochemical
EGFR, sequence (P00533 25-1210, species assumed): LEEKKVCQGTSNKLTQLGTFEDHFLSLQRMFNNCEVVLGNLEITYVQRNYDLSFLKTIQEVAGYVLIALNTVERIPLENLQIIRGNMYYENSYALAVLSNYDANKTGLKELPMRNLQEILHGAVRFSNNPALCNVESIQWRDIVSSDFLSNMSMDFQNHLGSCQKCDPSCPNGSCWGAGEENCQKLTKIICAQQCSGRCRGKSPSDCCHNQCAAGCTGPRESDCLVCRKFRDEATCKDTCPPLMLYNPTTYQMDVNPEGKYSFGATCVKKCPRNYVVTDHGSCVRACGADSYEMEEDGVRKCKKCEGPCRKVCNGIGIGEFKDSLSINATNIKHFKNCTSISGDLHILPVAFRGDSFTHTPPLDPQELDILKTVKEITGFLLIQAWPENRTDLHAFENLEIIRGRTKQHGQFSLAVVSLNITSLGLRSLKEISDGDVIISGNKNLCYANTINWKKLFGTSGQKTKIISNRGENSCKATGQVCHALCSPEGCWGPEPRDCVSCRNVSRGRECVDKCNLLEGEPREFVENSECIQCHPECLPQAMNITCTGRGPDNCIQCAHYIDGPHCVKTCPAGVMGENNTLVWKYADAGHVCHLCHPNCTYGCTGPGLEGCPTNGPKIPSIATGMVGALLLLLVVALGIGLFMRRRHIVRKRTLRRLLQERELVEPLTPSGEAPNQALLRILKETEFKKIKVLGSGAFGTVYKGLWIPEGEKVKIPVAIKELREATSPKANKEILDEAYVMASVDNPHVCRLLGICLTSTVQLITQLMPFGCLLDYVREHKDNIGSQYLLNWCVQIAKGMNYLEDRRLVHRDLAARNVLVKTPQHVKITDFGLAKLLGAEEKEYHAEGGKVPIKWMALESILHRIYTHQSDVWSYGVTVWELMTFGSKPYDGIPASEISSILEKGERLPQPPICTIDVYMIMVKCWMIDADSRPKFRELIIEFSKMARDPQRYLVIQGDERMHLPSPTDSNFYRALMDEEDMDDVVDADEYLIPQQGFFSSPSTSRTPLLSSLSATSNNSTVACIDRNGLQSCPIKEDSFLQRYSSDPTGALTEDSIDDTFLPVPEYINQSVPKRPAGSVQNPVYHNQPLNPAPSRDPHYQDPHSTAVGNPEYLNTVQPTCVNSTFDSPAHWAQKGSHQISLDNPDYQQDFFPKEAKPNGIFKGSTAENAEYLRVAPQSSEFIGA

[6] = molecular target: PDGFRβ (Homo sapiens, UniProt P09619); assay: Kinase selectivity profiling, HTRF kinEASE-TK; format: biochemical; conditions: relative to FAK

T1 sequence (Q14289 whole entry, species assumed): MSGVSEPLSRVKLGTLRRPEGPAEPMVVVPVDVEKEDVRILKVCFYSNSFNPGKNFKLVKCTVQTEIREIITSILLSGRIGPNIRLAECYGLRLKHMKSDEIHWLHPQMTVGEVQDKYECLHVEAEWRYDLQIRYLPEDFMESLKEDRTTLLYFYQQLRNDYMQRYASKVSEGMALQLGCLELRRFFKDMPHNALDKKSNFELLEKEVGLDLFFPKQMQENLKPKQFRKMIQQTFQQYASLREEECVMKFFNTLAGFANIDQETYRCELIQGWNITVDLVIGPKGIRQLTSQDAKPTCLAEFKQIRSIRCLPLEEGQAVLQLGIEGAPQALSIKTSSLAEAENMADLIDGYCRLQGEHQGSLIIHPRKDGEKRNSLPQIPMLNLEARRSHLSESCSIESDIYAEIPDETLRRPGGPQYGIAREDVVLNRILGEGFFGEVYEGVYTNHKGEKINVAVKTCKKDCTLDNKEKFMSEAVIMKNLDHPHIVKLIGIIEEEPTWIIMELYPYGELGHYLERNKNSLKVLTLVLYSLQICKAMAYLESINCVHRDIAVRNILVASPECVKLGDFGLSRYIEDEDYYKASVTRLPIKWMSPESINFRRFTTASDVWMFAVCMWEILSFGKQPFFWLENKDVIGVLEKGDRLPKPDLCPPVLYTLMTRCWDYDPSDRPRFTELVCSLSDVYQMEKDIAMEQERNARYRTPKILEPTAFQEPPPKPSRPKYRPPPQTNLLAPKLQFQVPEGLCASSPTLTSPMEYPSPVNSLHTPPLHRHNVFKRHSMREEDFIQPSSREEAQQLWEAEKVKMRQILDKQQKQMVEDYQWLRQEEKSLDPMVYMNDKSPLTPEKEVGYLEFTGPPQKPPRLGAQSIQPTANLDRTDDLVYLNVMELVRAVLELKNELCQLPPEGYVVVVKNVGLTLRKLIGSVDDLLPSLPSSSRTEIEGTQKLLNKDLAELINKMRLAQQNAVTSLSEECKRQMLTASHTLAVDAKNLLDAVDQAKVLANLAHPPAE

| Compound | IC50 ([1]; read-out: IC50 ± SD PYK2, mean of three determinations) [nM] | IC50 [2] [nM] | IC50 [3] [nM] | IC50 [1] [nM] | selectivity against PYK2 ([1]; relative to FAK) [folds] | selectivity against IGF-1R [4] | IC50 [5] [nM] | selectivity against EGFR ([5]; relative to FAK) [folds] | selectivity against PDGFRβ [6] |
| --- | --- | --- | --- | --- | --- | --- | --- | --- | --- |
| CNC(=O)c1ccccc1Nc1nc(Nc2ccc(N3CCOCC3)cc2OC)ncc1Cl [NVP-TAE226, reference compound] | 5.7 ± 1.4 | 3.5 ± 2.1 | – | – | – | – | – | – | – |
| COc1ccc(Nc2nc(Nc3ccc(OCCOCCF)cc3)ncc2Br)cc1 [[^19F]2, 5-Bromo-N^2-(4-(2-(2-fluoroethoxy)ethoxy)phenyl)-N^4-(4-methoxyphenyl)pyrimidine-2,4-diamine] | – | – | 57.1 ± 8.3 | 3560 ± 626 | 62.4 | more than 200 folds | 4310 ± 562 | 75.5 | more than 200 folds |
| COc1ccc(Nc2nc(Nc3ccc(OCCOCCOCCF)cc3)ncc2Br)cc1 [[^19F]3, 5-Bromo-N^2-(4-(2-(2-(2-fluoroethoxy)ethoxy)ethoxy)phenyl)-N^4-(4-methoxyphenyl)pyrimidine-2,4-diamine] | – | – | 1110 ± 60.9 | – | – | – | – | – | – |
